ChEMBL document CHEMBL1833805, “Histone deacetylase inhibitors from Burkholderia thailandensis” (2011)
Active and inactive are the calls of the source.

Tests used:
Assay type in all cases: functional, organism-based
MDA-MB-231 = test: Antitumor activity against human MDA-MB-231 cells implanted intraperitoneally in mouse assessed as inhibition of tumor cell growth at 1.6 to 2.4 mg/kg, ip administered on day 1 to 4 measured on day 5 by hollow fiber assay
Summary of the method: (§1)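 Human tumour cell lines from a standard 12-line panel encapsulated in polyvinylidene fluoride hollow fibres (500,000 Da exclusion), implanted intraperitoneally or subcutaneously in mice; drug given IP at 2.4 and 1.6 mg/kg/dose on days 1–4; fibres retrieved and viable cell mass determined day 5; T/C versus vehicle-only injected controls.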

SF-295 = test: Antitumor activity against human SF295 cells implanted intraperitoneally in mouse assessed as inhibition of tumor cell growth at 1.6 to 2.4 mg/kg, ip administered on day 1 to 4 measured on day 5 by hollow fiber assay; summary of the method: as §1
U-251 = test: Antitumor activity against human U251 cells implanted intraperitoneally in mouse assessed as inhibition of tumor cell growth at 1.6 to 2.4 mg/kg, ip administered on day 1 to 4 measured on day 5 by hollow fiber assay; summary of the method: as §1
COLO 205 = test: Antitumor activity against human COLO205 cells implanted intraperitoneally in mouse assessed as inhibition of tumor cell growth at 1.6 to 2.4 mg/kg, ip administered on day 1 to 4 measured on day 5 by hollow fiber assay; summary of the method: as §1
SW-620 = test: Antitumor activity against human SW620 cells implanted intraperitoneally in mouse assessed as inhibition of tumor cell growth at 1.6 to 2.4 mg/kg, ip administered on day 1 to 4 measured on day 5 by hollow fiber assay; summary of the method: as §1
LOX IMVI = test: Antitumor activity against human LOXIMVI cells implanted intraperitoneally in mouse assessed as inhibition of tumor cell growth at 1.6 to 2.4 mg/kg, ip administered on day 1 to 4 measured on day 5 by hollow fiber assay; summary of the method: as §1
MDA-MB-435 = test: Antitumor activity against human MDA-MB-435 cells implanted intraperitoneally in mouse assessed as inhibition of tumor cell growth at 1.6 to 2.4 mg/kg, ip administered on day 1 to 4 measured on day 5 by hollow fiber assay; summary of the method: as §1
UACC-62 = test: Antitumor activity against human UACC62 cells implanted intraperitoneally in mouse assessed as inhibition of tumor cell growth at 1.6 to 2.4 mg/kg, ip administered on day 1 to 4 measured on day 5 by hollow fiber assay; summary of the method: as §1
NCI-H23 = test: Antitumor activity against human NCI-H23 cells implanted intraperitoneally in mouse assessed as inhibition of tumor cell growth at 1.6 to 2.4 mg/kg, ip administered on day 1 to 4 measured on day 5 by hollow fiber assay; summary of the method: as §1
NCI-H522 = test: Antitumor activity against human NCI-H522 cells implanted intraperitoneally in mouse assessed as inhibition of tumor cell growth at 1.6 to 2.4 mg/kg, ip administered on day 1 to 4 measured on day 5 by hollow fiber assay; summary of the method: as §1
Homo sapiens = test: Antitumor activity against human OVRAC3 cells implanted intraperitoneally in mouse assessed as inhibition of tumor cell growth at 1.6 to 2.4 mg/kg, ip administered on day 1 to 4 measured on day 5 by hollow fiber assay; summary of the method: as §1
OVCAR-5 = test: Antitumor activity against human OVCAR5 cells implanted intraperitoneally in mouse assessed as inhibition of tumor cell growth at 1.6 to 2.4 mg/kg, ip administered on day 1 to 4 measured on day 5 by hollow fiber assay; summary of the method: as §1

Measured: TGI

C/C=C1\NC(=O)[C@H]2CSSCC/C=C/[C@H](CC(=O)N[C@H](C(C)C)C(=O)N2)OC(=O)[C@H](C(C)C)NC1=O
active: MDA-MB-231 | SF-295 | U-251 | COLO 205 | SW-620 | LOX IMVI | MDA-MB-435 | UACC-62 | NCI-H23 | NCI-H522 | Homo sapiens | OVCAR-5
